# Screens from PubChem.
# TRPC4 potent – positive allosteric modulators of TRPC4, primary screen, cell-based, mouse TRPC4beta, HEK293 mu-opioid, Fluo-4 calcium | Short transient receptor potential channel 4 (Mus musculus), Q9QUQ5 | DAMGO EC20, Fluo-4 Ca2+ flux; active compounds read high | actives 0.42% (n = 310,000) | AID 2227, 2009 | B-score at 10 µM;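 active = B-score of calcium response area above 5 SD of library B-scores, with initial fluorescence ratio within 5 SD of library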;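 also: B-score of integrated fluorescence ratio over time as area under calcium response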
# TRPC4 agonist – activators of mouse TRPC4 channel, primary screen, Fluo4 calcium, HEK293 TRPC4beta/mu-opioid cells. actives 0.49% (n = 310,000). B-score at 10 µM. Fluo4 calcium fluorescence; active compounds read high;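 active = B-score above 5 SD of library B-scores, and initial fluorescence ratio not above library mean plus 5 SD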;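 also: positive B-score marks a calcium rise read as TRPC4 activation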
#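 system = HEK293 cells stably co-expressing mouse TRPC4beta and mu-opioid receptor | schedule = Fluo4 dye loading 45 min at room temperature, 110 s recording | measure = B-scored integrated calcium fluorescence ratio | signal = Fluo4 calcium-sensitive dye fluorescence, kinetic, 1 Hz baseline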
# TRPC4 inh – inhibitors of mouse TRPC4 channel, primary screen, Fluo4 calcium, HEK293 TRPC4beta/mu-opioid cells; B-score at 10 µM; Short transient receptor potential channel 4 (Mus musculus), Q9QUQ5; AID 2247, 2010; DAMGO-evoked Fluo4 calcium flux; active compounds read low; actives 0.39% (n = 300,000);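 active = B-score over 3 SD under the library average, no early fluorescence shift, positive overall ratio signal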
#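 System: stable TRPC4beta/mu-opioid receptor HEK293 cells; Dosing: single-point compound dosing; Measured by: Fluo4 Ca2+ flux fluorescence; Read-out basis: per-well B score of integrated baseline-normalized Fluo4 ratio.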
# TRPC6 act – mouse TRPC6 channel activators, primary screen, cell-based, HEK293, membrane potential dye; B-score at 10 µM; HEK293-TRPC6 membrane potential dye fluorescence; active compounds read high; AID 2550, 2010; Short transient receptor potential channel 6 (Mus musculus), Q61143; actives 0.13% (n = 310,000);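 active = B-score of the integrated fluorescence ratio above library mean plus 3 SD, and starting fluorescence ratio within library mean plus 5 SD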;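 also: higher score means more depolarization so channel activation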
# Target sequence (Q61143 whole entry, looked up): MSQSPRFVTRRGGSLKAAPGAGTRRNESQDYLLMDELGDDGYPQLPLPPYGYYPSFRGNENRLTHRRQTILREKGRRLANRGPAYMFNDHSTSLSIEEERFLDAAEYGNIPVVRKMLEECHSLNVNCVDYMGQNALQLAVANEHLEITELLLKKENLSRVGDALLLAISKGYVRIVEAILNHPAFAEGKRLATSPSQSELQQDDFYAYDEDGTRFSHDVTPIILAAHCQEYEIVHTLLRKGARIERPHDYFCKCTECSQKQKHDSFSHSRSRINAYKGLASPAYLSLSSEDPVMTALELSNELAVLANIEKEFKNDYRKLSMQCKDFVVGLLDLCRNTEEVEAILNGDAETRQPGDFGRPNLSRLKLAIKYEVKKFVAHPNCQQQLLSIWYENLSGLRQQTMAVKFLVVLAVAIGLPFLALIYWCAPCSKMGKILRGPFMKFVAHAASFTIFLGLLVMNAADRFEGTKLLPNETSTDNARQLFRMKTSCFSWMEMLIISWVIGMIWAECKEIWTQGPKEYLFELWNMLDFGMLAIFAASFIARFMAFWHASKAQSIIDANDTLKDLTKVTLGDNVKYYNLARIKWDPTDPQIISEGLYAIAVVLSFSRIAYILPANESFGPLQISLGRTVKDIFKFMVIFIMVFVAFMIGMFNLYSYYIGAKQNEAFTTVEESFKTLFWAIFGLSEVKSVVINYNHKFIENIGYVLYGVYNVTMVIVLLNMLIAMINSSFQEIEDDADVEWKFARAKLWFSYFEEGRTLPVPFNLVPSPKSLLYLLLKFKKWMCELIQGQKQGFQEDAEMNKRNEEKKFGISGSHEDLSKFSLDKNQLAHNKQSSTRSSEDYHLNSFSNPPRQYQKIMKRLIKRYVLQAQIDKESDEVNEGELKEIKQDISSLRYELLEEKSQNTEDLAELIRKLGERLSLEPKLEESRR
# TRPC6 inh – mouse TRPC6 channel inhibitors, primary screen, cell-based, HEK293, membrane potential dye; Short transient receptor potential channel 6 (Mus musculus), Q61143; ACh-evoked depolarization; active compounds read low; B-score at 10 µM; actives 1.1% (n = 310,000); AID 2553, 2010;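 active = B-score under library mean minus 3 SD, initial fluorescence not abnormally high, positive integrated signal ratio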;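 also: B-score derived from integrated fluorescence ratio over the kinetic read; more negative B-score means stronger inhibition of depolarization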
# HEK293 MPD ctr – parental HEK293 membrane potential modulation, confirmation, counter-screen for TRPC6 modulator project, cell-based; shares compounds with TRPC6 inh; membrane potential dye fluorescence; membrane potential signal change, % at 10 µM; actives 51% (n = 2,400);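 active = membrane potential signal moves up or down beyond 5 SD from buffer-only wells, on both duplicate plates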
# HEK293 MPD ctr 2 – second counter-screen for TRPC6 modulators: effect in parental HEK293 cells | shares compounds with TRPC6 inh | membrane potential dye fluorescence; after compound, maximal acetylcholine stimulation | inhibition, % at 10 µM | actives 14% (n = 2,400);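 active = membrane potential signal drops by more than 5 SD from the mean control signal, in both duplicate plates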;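 also: plate controls were acetylcholine ECmax control wells for no effect and buffer only wells for full effect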
# TRPC4/MOR mod – TRPC4 modulation by TRPC6 hit compounds, confirmation, selectivity assay for TRPC6 modulator project, cell-based, HEK293 TRPC4/mu-opioid, membrane potential dye, mouse; shares compounds with TRPC6 inh; membrane potential fluorescence; percent change from control (negative = decrease, positive = increase), % at 10 µM; actives 69% (n = 2,400);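 active = membrane potential signal moved up or down beyond 5 SD of buffer control wells, in both duplicate plates, actives on both sides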;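 also: plate controls were assay buffer wells for no effect and DAMGO maximal-effect wells for full effect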
# TRPC4 ctr inh 2 – second selectivity test of TRPC6 modulators against mouse TRPC4; shares compounds with TRPC6 inh; HEK293 TRPC4/mu-opioid, membrane potential dye fluorescence; stimulated with maximal-effect DAMGO; inhibition, % at 10 µM; actives 55% (n = 2,400);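 active = drop in membrane potential signal beyond 5 SD of the control wells in both duplicate plates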;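 also: TRPC4 counter screen for TRPC6 hits run under conditions tuned for TRPC6 not TRPC4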
# TRPC6 inh conf – mouse TRPC6 channel inhibitors, confirmation, HEK293 cells, membrane potential dye, duplicate; shares compounds with TRPC6 inh; ACh-evoked depolarization; inhibition, % at 10 µM; actives 43% (n = 3,300);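 active = fluorescence ratio falls more than 5 SD below the full-stimulation control mean, in both duplicate runs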;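 also: integrated fluorescence ratio of peak minus minimum over baseline after agonist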
# TRPC6 act conf – mouse TRPC6 channel activators, confirmation, HEK293 cells, membrane potential dye, duplicate; HEK293-TRPC6 membrane potential dye fluorescence, FDSS; AID 488961, 2010; shares compounds with TRPC6 inh; actives 11% (n = 2,800); activation, % at 10 µM;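 active = ratio signal rise beyond 5 SD above unstimulated control wells' mean, seen in both duplicate runs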;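 also: plate controls were buffer EC0 wells for no effect and acetylcholine ECmax response for full effect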
# Active calls of the source: *; i = inactive; / = no result shown. Sampled rows, rich in hits. Any-hit rate of the full collection: about 2.3%.
SMILES,TRPC4 potent,TRPC4 agonist,TRPC4 inh,TRPC6 act,TRPC6 inh,HEK293 MPD ctr,HEK293 MPD ctr 2,TRPC4/MOR mod,TRPC4 ctr inh 2,TRPC6 inh conf,TRPC6 act conf
COc1ccc2c(OC)c3ccoc3nc2c1OC,i,i,i,i,-5.6*,i,i,i,i,i,/
Cc1[nH]n(-c2ccc([N+](=O)[O-])cc2)c(=O)c1/C=N/N1CCOCC1,i,i,i,i,i,/,/,/,/,/,/
CC(CCN1CCC(n2nccc2NC(=O)c2ccccc2Cl)CC1)c1ccccc1 (stereo not given),i,i,i,i,i,/,/,/,/,/,/
N#CC(C#N)=C(Nc1ccc(F)cc1)SCc1cccc(Br)c1,i,i,i,i,i,/,/,/,/,/,/
CNC(=O)C(=O)NCCN1CCN(S(=O)(=O)c2ccc3ccccc3c2)CC1,i,i,i,i,i,/,/,/,/,/,/
O=C(C[n+]1cc(-c2ccc(Cl)cc2)n2c1CCC2)N1c2ccccc2Sc2ccccc21,i,i,i,i,-6.2*,i,58%*,-10%*,i,73%*,i
S=C(NCCCN1CCOCC1)Nc1ccc(Cl)cc1Cl,i,i,i,i,-5.3*,i,i,i,i,i,i
COC(=O)Nc1ccc2c(c1)N(C(=O)CCN(C)C)c1ccccc1CC2,i,i,i,i,i,/,/,/,/,/,/
COc1ccc(C(C(=O)NCCC(C)C)N(CCN2CCOCC2)C(=O)Cn2nnc3ccccc32)c(OC)c1 (stereo not given),i,i,i,28*,i,484%*,i,86%*,i,i,298%*
